Where two headings read alike, the source gives them in different places.

Consider nine molecules from paper PMC4616004 (International journal for parasitology, 2008).

The target in data set [1] is T1, MBP-CpHDAC3 (recombinant CpHDAC3) (Cryptosporidium parvum, UniProt Q5CPX0).
T1 sequence (Q5CPX0 1-973): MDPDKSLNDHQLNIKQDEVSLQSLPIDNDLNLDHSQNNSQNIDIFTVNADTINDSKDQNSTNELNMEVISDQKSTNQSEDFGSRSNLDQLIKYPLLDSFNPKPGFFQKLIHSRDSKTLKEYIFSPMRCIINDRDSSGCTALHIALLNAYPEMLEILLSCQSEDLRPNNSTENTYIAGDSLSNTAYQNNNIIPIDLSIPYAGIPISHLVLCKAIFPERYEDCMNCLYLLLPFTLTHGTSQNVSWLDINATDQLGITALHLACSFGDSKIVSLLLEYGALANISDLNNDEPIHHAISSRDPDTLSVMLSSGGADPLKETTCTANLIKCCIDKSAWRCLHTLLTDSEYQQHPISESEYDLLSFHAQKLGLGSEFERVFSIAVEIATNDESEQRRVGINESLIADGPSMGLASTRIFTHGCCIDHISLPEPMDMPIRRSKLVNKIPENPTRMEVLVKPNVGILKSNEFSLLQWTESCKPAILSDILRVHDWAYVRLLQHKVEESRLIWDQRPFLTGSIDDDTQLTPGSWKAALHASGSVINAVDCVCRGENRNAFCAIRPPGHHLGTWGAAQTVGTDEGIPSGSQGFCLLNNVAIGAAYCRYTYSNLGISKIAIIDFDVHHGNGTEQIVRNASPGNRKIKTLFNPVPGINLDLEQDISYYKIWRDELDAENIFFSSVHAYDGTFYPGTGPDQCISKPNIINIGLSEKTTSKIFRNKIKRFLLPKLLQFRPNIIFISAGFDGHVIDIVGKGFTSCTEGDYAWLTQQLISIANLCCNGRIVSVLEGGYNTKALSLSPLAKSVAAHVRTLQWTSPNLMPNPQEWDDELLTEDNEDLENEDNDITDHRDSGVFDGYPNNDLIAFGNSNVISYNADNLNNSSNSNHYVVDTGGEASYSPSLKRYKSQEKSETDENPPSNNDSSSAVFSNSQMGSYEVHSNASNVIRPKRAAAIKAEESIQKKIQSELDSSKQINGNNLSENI
Kind of data set: Fluor de Lys fluorogenic deacetylase assay. In kind it is biochemical.

In data set [2] the test system is Pf lipase (Pseudomonas fluorescens lipase). Kind of data set: fluorescent esterase assay. To be noted: pH 6.8, 25 °C, 1 mM MgCl2. In kind it is biochemical. In outline:
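Commercial lipase, stored in glycerol-containing buffer at −20 °C, was used at 4.6 nM final. Acetyl, propionyl or butyryl 4-methylumbelliferyl esters were freshly diluted in ice-cold buffer (137 mM NaCl, 2.7 mM KCl). Reactions ran at 25 °C, with fluorescence (Ex 355, Em 444) read every minute and converted via a 4-methylumbelliferone standard curve. No-protein backgrounds were subtracted, and 10-min points were used. Km came from non-linear fits of duplicate/triplicate reactions.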

Data set [3] addresses T1, MBP-CpHDAC3 (recombinant CpHDAC3). Kind of data set: Fluor de Lys fluorogenic deacetylase assay. The class given is biochemical. As to conditions: pH 8.1, 20 °C, 1 mM MgCl2.
Substrate in data set [4]: CC(=O)Oc1ccc2c(C)cc(=O)oc2c1
Kind of data set: fluorescent esterase assay. In kind it is biochemical, Cryptosporidium parvum. To be noted: pH 6.8, 25 °C, 1 mM MgCl2.

Substrate in data set [5]: CCC(=O)Oc1ccc2c(C)cc(=O)oc2c1
Kind of data set: fluorescent esterase assay. The class given is biochemical, Cryptosporidium parvum. To be noted: pH 6.8, 25 °C, 1 mM MgCl2.

In the case of `O=C(CCCCCCC(=O)Nc1ccccc1)NO` [Vorinostat], the IC50 in data set [1] is 89 ± 7.9 nM. Consider `CCCC(=O)Oc1ccc2c(C)cc(=O)oc2c1` [4-methylumbelliferyl-butyrate], for which the Km in data set [2] (read-out: Butyryl esterase / Km) was 260 ± 30 µM.

As for `CC(/C=C/C(=O)NO)=C\[C@@H](C)C(=O)c1ccc(N(C)C)cc1` [Trichostatin A], in data set [1], the IC50 was 18 ± 1.3 nM. Take `CCC(=O)Oc1ccc2c(C)cc(=O)oc2c1` [4-methylumbelliferyl-propionate]: the Km in data set [2] (read-out: Propionyl esterase / Km) stood at 710 ± 390 µM. `CC(=O)Oc1ccc2c(C)cc(=O)oc2c1` [4-methylumbelliferyl-acetate]: the Km in data set [2] (read-out: Acetyl esterase / Km) worked out at 230 ± 48 µM.

In the case of `Cn1cc(C(=O)Cc2ccccc2)cc1C=CC(=O)NO` [APHA 8], in data set [1], the IC50 was determined as 310 ± 1.2 nM.

Take `C=C[C@@H](O)[C@@H]1O[C@H]1/C=C/[C@@H]1O[C@H]1[C@@H](C)O` [Depudecin]: the IC50 in data set [1] turned out to be 86 ± 2.4 nM.

With Fluor de Lys substrate, the Km in data set [3] was determined as 61 ± 3.4 µM.

B1: MBP-CpHDAC3 (recombinant CpHDAC3) (Cryptosporidium parvum Iowa II) (protein)
chain: MDPDKSLNDHQLNIKQDEVSLQSLPIDNDLNLDHSQNNSQNIDIFTVNADTINDSKDQNSTNELNMEVISDQKSTNQSEDFGSRSNLDQLIKYPLLDSFNPKPGFFQKLIHSRDSKTLKEYIFSPMRCIINDRDSSGCTALHIALLNAYPEMLEILLSCQSEDLRPNNSTENTYIAGDSLSNTAYQNNNIIPIDLSIPYAGIPISHLVLCKAIFPERYEDCMNCLYLLLPFTLTHGTSQNVSWLDINATDQLGITALHLACSFGDSKIVSLLLEYGALANISDLNNDEPIHHAISSRDPDTLSVMLSSGGADPLKETTCTANLIKCCIDKSAWRCLHTLLTDSEYQQHPISESEYDLLSFHAQKLGLGSEFERVFSIAVEIATNDESEQRRVGINESLIADGPSMGLASTRIFTHGCCIDHISLPEPMDMPIRRSKLVNKIPENPTRMEVLVKPNVGILKSNEFSLLQWTESCKPAILSDILRVHDWAYVRLLQHKVEESRLIWDQRPFLTGSIDDDTQLTPGSWKAALHASGSVINAVDCVCRGENRNAFCAIRPPGHHLGTWGAAQTVGTDEGIPSGSQGFCLLNNVAIGAAYCRYTYSNLGISKIAIIDFDVHHGNGTEQIVRNASPGNRKIKTLFNPVPGINLDLEQDISYYKIWRDELDAENIFFSSVHAYDGTFYPGTGPDQCISKPNIINIGLSEKTTSKIFRNKIKRFLLPKLLQFRPNIIFISAGFDGHVIDIVGKGFTSCTEGDYAWLTQQLISIANLCCNGRIVSVLEGGYNTKALSLSPLAKSVAAHVRTLQWTSPNLMPNPQEWDDELLTEDNEDLENEDNDITDHRDSGVFDGYPNNDLIAFGNSNVISYNADNLNNSSNSNHYVVDTGGEASYSPSLKRYKSQEKSETDENPPSNNDSSSAVFSNSQMGSYEVHSNASNVIRPKRAAAIKAEESIQKKIQSELDSSKQINGNNLSENI
For the molecule B1, in data set [4], the Km is 89 ± 18 µM and the kcat turned out to be 0.01 ± 0.00089 s⁻¹. Besides, in data set [5], the Km was determined as 77 ± 30 µM and the turnover number (kcat) stood at 0.00058 ± 9.2e-05 s⁻¹.

Usually IC50 stands for the concentration that gives 50% inhibition. Broadly, the kcat is the number of substrate molecules converted per active site and unit of time at saturation.
